The nature of test [1]: Her2 expression decrease, cell viability multiplex – SKBR3 breast tumor cells, AlphaScreen, ATP viability, primary screen (AID 461;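 active = Her2 level under about 52% in both replicate screens, with viability over 70% of control, limit read from the data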;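 as to Her2 level: lower value means less Her2 protein in the cells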;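 as to viability: percent of carrier control wells set as 100% viability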). The conditions noted are these: SKBR3 Her2 protein level, 18-24 h, measured here: SKBR3 viability, ATP luminescence, at 10 µM. A general note: Bead proximity is the source of the signal in Alpha formats.
In test [2] the target is Receptor tyrosine-protein kinase erbB-2 (Homo sapiens) (UniProt P04626). The test is described as above. The conditions noted are these: 18-24 h, at 10 µM, stronger effect = lower value.
Sequence of Receptor tyrosine-protein kinase erbB-2 (Homo sapiens) (P04626 whole entry, looked up): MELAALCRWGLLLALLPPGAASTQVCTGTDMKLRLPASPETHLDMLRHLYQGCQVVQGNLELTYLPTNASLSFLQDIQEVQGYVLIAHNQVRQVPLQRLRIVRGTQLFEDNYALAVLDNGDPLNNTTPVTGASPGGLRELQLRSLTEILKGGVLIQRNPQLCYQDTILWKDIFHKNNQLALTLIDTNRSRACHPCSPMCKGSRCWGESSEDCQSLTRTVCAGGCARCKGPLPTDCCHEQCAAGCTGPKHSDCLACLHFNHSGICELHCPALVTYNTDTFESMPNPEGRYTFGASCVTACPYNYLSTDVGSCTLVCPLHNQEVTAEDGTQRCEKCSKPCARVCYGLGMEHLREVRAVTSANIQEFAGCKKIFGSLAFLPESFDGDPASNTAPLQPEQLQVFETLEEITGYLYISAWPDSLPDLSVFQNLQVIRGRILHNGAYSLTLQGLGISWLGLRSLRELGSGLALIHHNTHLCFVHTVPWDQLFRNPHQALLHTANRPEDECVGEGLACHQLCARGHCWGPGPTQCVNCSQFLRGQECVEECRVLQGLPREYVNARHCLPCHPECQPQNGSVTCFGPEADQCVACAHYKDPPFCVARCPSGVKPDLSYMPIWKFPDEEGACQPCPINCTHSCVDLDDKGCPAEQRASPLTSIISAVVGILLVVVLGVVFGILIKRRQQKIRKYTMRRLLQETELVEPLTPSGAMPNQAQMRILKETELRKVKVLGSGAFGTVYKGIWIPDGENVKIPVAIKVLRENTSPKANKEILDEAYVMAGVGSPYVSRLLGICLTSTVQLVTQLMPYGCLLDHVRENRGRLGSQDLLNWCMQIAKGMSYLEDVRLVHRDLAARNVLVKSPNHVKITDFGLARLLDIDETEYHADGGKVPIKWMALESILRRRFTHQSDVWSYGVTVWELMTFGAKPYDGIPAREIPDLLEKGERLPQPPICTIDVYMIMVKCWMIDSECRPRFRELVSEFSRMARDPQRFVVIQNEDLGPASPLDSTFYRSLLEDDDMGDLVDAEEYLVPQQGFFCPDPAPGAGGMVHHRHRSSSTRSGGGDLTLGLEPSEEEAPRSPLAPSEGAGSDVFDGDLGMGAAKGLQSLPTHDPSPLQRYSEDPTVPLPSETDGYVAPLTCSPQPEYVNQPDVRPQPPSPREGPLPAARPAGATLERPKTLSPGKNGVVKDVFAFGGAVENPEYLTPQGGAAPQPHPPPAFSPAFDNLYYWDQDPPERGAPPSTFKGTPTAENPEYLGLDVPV
Test [3] is described as follows: reduced viability of SK-BR-3 breast cancer cells – cell-based, 24 h, human, pilot screen (AID 572;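 active = viability at or below 10% of carrier control in both of two separate runs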;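 also: compound exposure lasted between 18 and 24 h rather than exactly 24 h; 100% = carrier-treated control wells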). The conditions noted are these: SK-BR-3 viability, CellTiter-Glo luminescence, at 10 µM, stronger effect = lower value.
A short description of test [4]: HUVEC growth inhibition – cell-based, human, primary screen (AID 575;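 active = viability at or below 30% in both replicate assays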;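 also: 100% = median of untreated cell wells with 0.1% DMSO on each plate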). The conditions noted are these: HUVEC proliferation, CellTiter-Glo luminescence, 72 h; at 10 µM; stronger effect = lower value. The essentials: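 System: primary human umbilical vein endothelial cells; Quantity: 1250 endothelial cells in each well; Buffer or medium: supplemented EBM, 2% fetal bovine serum; Doses: one dose, 10 µM final, 0.1% DMSO; Incubation: 72 h compound incubation; Technique: ATP-based CellTiter-Glo luminescent read; Evaluation: percent of median DMSO-control luminescence; Controls: vehicle and MePR control wells.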

Test [5] can be described thus: H69AR cell proliferation blockers – human, duplicate replicates, primary screen (AID 580).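 Also: 100% = mean luminescence of untreated wells and 0% = no signal.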 The conditions noted are these: H69AR lung tumor cells viability, ATP luminescence, 72 h; at 10 µM; stronger effect = lower value.
Test [6] in a line: MRP1 drug-resistance reversers in H69AR cells – cell-based, doxorubicin co-treatment, pilot screen (AID 601;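 active = viability loss from added drug above about 55%, and viability with drug at most 40%, in both replicates, limit read from the data, passing the limit was not always enough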). The conditions noted are these: CellTiter-Glo, 72 h, at 10 µM; for differential viability (reversal): stronger effect = higher value. Background: ATP-based viability assays read luminescence as a measure of living cells.
The nature of test [7]: yeast transport mutant growth inhibition pilot in 384-well plates, post-Golgi transport modulator project (AID 636; in the data active = inhibition above about 31%). The conditions noted are these: absorbance 615 nm, about 18 h, stronger effect = higher value.
Test [8] is described as follows: growth suppression of yeast trafficking mutant, preliminary HTS, modulators of trafficking downstream of Golgi apparatus project, 1536-format plate, OD 615 nm (AID 637; in the data active = inhibition above about 30%). The conditions noted are these: yeast transport mutant growth, absorbance 615 nm, 18 h; stronger effect = higher value.
[9] abbreviates: H69AR cells + 2 uM doxorubicin, measured here: viability with 2 uM doxorubicin, stronger effect = lower value.
Where [10] appears, read: H69AR cells, compound alone cytotoxicity.

These results are taken from PubChem BioAssay.

Active and inactive are the calls of the source.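 The calls were made as follows, unless noted: active = viability at or under a set limit in both replicates, limit being median viability minus 3 SD (cut at about 48% in these data, passing the limit was not always enough); inconclusive = at or under the limit in just one replicate; inactive = at or above the limit in both replicates.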 Square brackets hold non-standard residues; d marks the D form. Peptide text beside a SMILES is read from it. ξ: configuration not given here. ξV = CC(C)C(N)C(=O)O

As to `Cc1cccc(-n2c(O)c(C=Nc3ccccc3N)c(=O)[nH]c2=O)c1`, the viability in test [1] is 108%; in test [3], 108% (inactive); in test [4], 88.2% (inactive); in test [5], 10.1% (active); in test [6] (setting [9]), 38.3%; in test [6] (setting [10]) it was 10.1%. Besides, the Her2 level in test [2] was 94.5% (inactive). The differential viability (reversal) in test [6] (H69AR cells + 2 uM doxorubicin) was -28.2% (inactive). Moreover, the inhibition was -5.19% (inactive) in test [7] and -0.16% (inactive) in test [8].
Turning to `Cc1ccc(-c2cc(C(=O)NCc3ccc4c(c3)OCO4)no2)cc1`, the viability is 96% in test [1]; 96% (inactive) in test [3]; 84.9% (inactive) in test [4]; 90.8% (inactive) in test [5]; 84.9% in test [6] (setting [9]); 90.8% in test [6] (setting [10]). Moreover, the Her2 level in test [2] is 77% (inactive). In addition, in test [6] (H69AR cells + 2 uM doxorubicin), the differential viability (reversal) was 5.94% (inactive). In addition, the values for the inhibition in test [7] and in test [8] were -7.43% (inactive) and -0.33% (inactive), respectively.
On to `COC(=O)n1c(=S)oc2cc(Cl)ccc21`, for which the viability was 102% in test [1]; 102% (inactive) in test [3]; 62.7% (inactive) in test [4]; 93.6% (inactive) in test [5]; 89.6% in test [6] (setting [9]); 93.6% in test [6] (setting [10]). Besides, the Her2 level in test [2] is 102% (inactive). For the same compound, in test [6] (H69AR cells + 2 uM doxorubicin), the differential viability (reversal) is 3.97% (inactive). Besides, the results for the inhibition in test [7] and in test [8] were 0.26% (inactive) and 25.6% (inactive), respectively.
Consider `O=C(NCCC1=CCCCC1)C1CCN(C(=O)Nc2ccccc2)CC1`, for which the viability was 106% in test [1]; 106% (inactive) in test [3]; 91.3% (inactive) in test [4]; 101% (inactive) in test [5]; 95.7% in test [6] (setting [9]); 101% in test [6] (setting [10]). Moreover, in test [2], the Her2 level is 128% (inactive). The differential viability (reversal) in test [6] (H69AR cells + 2 uM doxorubicin) is 5.69% (inactive). Also, the inhibition in test [7] is -2.21% (inactive); in test [8], -2.33% (inactive).
For `CCCn1c(SCC(=O)NCCc2ccccc2)nnc1-c1ccccn1`, the viability in test [1] is 97.5%; in test [3], 97.5% (inactive); in test [4] it was 108% (inactive); in test [5], 93.9% (inactive); in test [6] (setting [9]), 105%; in test [6] (setting [10]) it was 93.9%. For the same compound, the Her2 level in test [2] is 100% (inactive). In test [6] (H69AR cells + 2 uM doxorubicin), the differential viability (reversal) was -11.1% (inactive). The values for the inhibition in test [7] and in test [8] were -2.8% (inactive) and -5.16% (inactive), respectively.
On to `CCCC(=O)Nc1nnc(CC(=O)OCC)s1`, for which the viability is 111% in test [1]; 111% (inactive) in test [3]; 113% (inactive) in test [4]; 88.1% (inactive) in test [5]; 89% in test [6] (setting [9]); 88.1% in test [6] (setting [10]). Also, in test [2], the Her2 level was 108% (inactive). Besides, the differential viability (reversal) in test [6] (H69AR cells + 2 uM doxorubicin) is -0.96% (inactive). The inhibition was -2.21% (inactive) in test [7] and -7.14% (inactive) in test [8].
For the compound `COc1ccc(C2CC(c3ccc(Cl)cc3)Nc3nc(NC(=O)c4ccco4)nn32)cc1` (stereo not given), the viability in test [1] was 90.5%; in test [3], 90.5% (inactive); in test [4], 66.3% (inactive); in test [5], 81.2% (inactive); in test [6] (setting [9]) it was 90.6%; in test [6] (setting [10]) it was 81.2%. Besides, the Her2 level in test [2] was 78% (inactive). In addition, the differential viability (reversal) in test [6] (H69AR cells + 2 uM doxorubicin) is -9.39% (inactive). In addition, the values for the inhibition in test [7] and in test [8] were -5.07% (inactive) and 2.46% (inactive), respectively.
For `CC(=O)NC(C(=O)NCC(N)=O)C(C)C` (stereo not given) (Ac-[ξV]-Gly-NH2), the viability in test [1] was 90%; in test [3] it was 90% (inactive); in test [4], 100% (inactive); in test [5], 93.9% (inactive); in test [6] (setting [9]), 95.7%; in test [6] (setting [10]) it was 93.9%. The Her2 level in test [2] was 104% (inactive). In test [6] (H69AR cells + 2 uM doxorubicin), the differential viability (reversal) is -1.82% (inactive). Moreover, the inhibition in test [7] was -5.58% (inactive); in test [8] it was -9.05% (inactive).
For `C(=C\c1ccccc1)/CN1CCN(Cc2ccc3c(c2)OCCO3)CC1`, the viability in test [1] is 85%; in test [3], 85% (inactive); in test [4], 105% (inactive); in test [5], 93% (inactive); in test [6] (setting [9]), 88.6%; in test [6] (setting [10]), 93%. Moreover, the Her2 level in test [2] was 91.5% (inactive). The differential viability (reversal) in test [6] (H69AR cells + 2 uM doxorubicin) is 4.42% (inactive). For the same compound, the inhibition was -3.77% (inactive) in test [7] and 1.15% (inactive) in test [8].

For orientation: viability means a read-out of living cells in per cent, often relative to untreated cells. The inhibition is the change of the read-out against control, counted positive when it falls.
